Reference: ChEMBL document CHEMBL5058577, “EUbOPEN Chemogenomics Library 2 (Multiplex)” (2022)

Test system: U2OS
Experiment: Multiplex assay against U2OS
Format: toxicity, cell-based
Conditions: human
Method in brief: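 With compound added, live cells were imaged on a CQ1 microscope at 37°C and 5% CO2; staining with Hoechst33342, BioTracker Green Microtubule Cytoskeleton Dye, MitoTracker Red and Annexin V Alexa Fluor 680 had been done at seeding. The CellPathfinder machine-learning gating scheme split cells into Hoechst high-intensity objects or normal cells, normal cells into healthy, pyknosed or fragmented nuclei, and pyknosed cells into mitotic or apoptotic. The tubulin, mitochondrial-mass and membrane-permeability phenotypes are per cents of healthy-nucleus cells.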

[1] = 12 h, 1 µM, compound concentration 1 uM, replicate 1
[2] = 12 h, 1 µM, compound concentration 1 uM, replicate 2
[3] = 12 h, 10 µM, compound concentration 10 uM, replicate 1
[4] = 12 h, 10 µM, compound concentration 10 uM, replicate 2
[5] = 24 h, 1 µM, compound concentration 1 uM, replicate 1
[6] = 24 h, 1 µM, compound concentration 1 uM, replicate 2
[7] = 24 h, 10 µM, compound concentration 10 uM, replicate 1
[8] = 24 h, 10 µM, compound concentration 10 uM, replicate 2
[9] = 48 h, 1 µM, compound concentration 1 uM, replicate 1
[10] = 48 h, 1 µM, compound concentration 1 uM, replicate 2
[11] = 48 h, 10 µM, compound concentration 10 uM, replicate 1
[12] = 48 h, 10 µM, compound concentration 10 uM, replicate 2

## COc1c(Nc2ccc(S(C)(=O)=O)nc2C)ncnc1OC1CCN(C(=O)OC(C)C)CC1 [ADP-597]
[1]
  Population Apoptotic (%): 82%
  Population Fragmented Nuclei (%): 23%
  Population Healthy Nuclei (%): 68%
  Population Hoechst High Intensity Objects (%): 2%
  Population Membrane Permeable-Phenotype (%): 7%
  Population Mitochondria Different-Phenotype (%): 1%
  Population Mitotic Cells (%): 17%
  Population Normal (%): 97%
  Population Pyknosed Nuclei (%): 8%
  Population Tubulin-Different-Phenotype (%): 5%
  Total Cell Count: 208
[2]
  Population Apoptotic (%): 75%
  Population Fragmented Nuclei (%): 13%
  Population Healthy Nuclei (%): 78%
  Population Hoechst High Intensity Objects (%): 3%
  Population Membrane Permeable-Phenotype (%): 11%
  Population Mitotic Cells (%): 25%
  Population Normal (%): 96%
  Population Tubulin-Different-Phenotype (%): 2%
  Total Cell Count: 95
[3]
  Population Apoptotic (%): 93%
  Population Fragmented Nuclei (%): 27%
  Population Healthy Nuclei (%): 60%
  Population Hoechst High Intensity Objects (%): 8%
  Population Membrane Permeable-Phenotype (%): 7%
  Population Mitochondria Different-Phenotype (%): 2%
  Population Mitotic Cells (%): 6%
  Population Normal (%): 91%
  Population Pyknosed Nuclei (%): 11%
  Population Tubulin-Different-Phenotype (%): 4%
  Total Cell Count: 266
[4]
  Population Apoptotic (%): 85%
  Population Fragmented Nuclei (%): 10%
  Population Healthy Nuclei (%): 77%
  Population Hoechst High Intensity Objects (%): 4%
  Population Mitochondria Different-Phenotype (%): 3%
  Population Mitotic Cells (%): 14%
  Population Normal (%): 95%
  Population Tubulin-Different-Phenotype (%): 1%
  Total Cell Count: 128
[5]
  Population Apoptotic (%): 88%
  Population Fragmented Nuclei (%): 24%
  Population Healthy Nuclei (%): 67%
  Population Hoechst High Intensity Objects (%): 3%
  Population Membrane Permeable-Phenotype (%): 7%
  Population Mitochondria Different-Phenotype (%): 3%
  Population Mitotic Cells (%): 11%
  Population Normal (%): 96%
  Population Pyknosed Nuclei (%): 7%
  Population Tubulin-Different-Phenotype (%): 3%
  Total Cell Count: 239
[6]
  Population Apoptotic (%): 80%
  Population Fragmented Nuclei (%): 12%
  Population Healthy Nuclei (%): 79%
  Population Membrane Permeable-Phenotype (%): 8%
  Population Mitotic Cells (%): 20%
  Population Pyknosed Nuclei (%): 8%
  Population Tubulin-Different-Phenotype (%): 5%
  Total Cell Count: 129
[7]
  Population Apoptotic (%): 88%
  Population Fragmented Nuclei (%): 30%
  Population Healthy Nuclei (%): 61%
  Population Hoechst High Intensity Objects (%): 6%
  Population Membrane Permeable-Phenotype (%): 8%
  Population Mitochondria Different-Phenotype (%): 2%
  Population Mitotic Cells (%): 12%
  Population Normal (%): 93%
  Population Pyknosed Nuclei (%): 8%
  Population Tubulin-Different-Phenotype (%): 4%
  Total Cell Count: 305
[8]
  Population Apoptotic (%): 83%
  Population Fragmented Nuclei (%): 11%
  Population Healthy Nuclei (%): 80%
  Population Hoechst High Intensity Objects (%): 5%
  Population Membrane Permeable-Phenotype (%): 6%
  Population Mitochondria Different-Phenotype (%): 4%
  Population Mitotic Cells (%): 16%
  Population Normal (%): 94%
  Population Tubulin-Different-Phenotype (%): 1%
  Total Cell Count: 155
[9]
  Population Apoptotic (%): 80%
  Population Fragmented Nuclei (%): 19%
  Population Healthy Nuclei (%): 72%
  Population Hoechst High Intensity Objects (%): 2%
  Population Membrane Permeable-Phenotype (%): 6%
  Population Mitochondria Different-Phenotype (%): 5%
  Population Mitotic Cells (%): 19%
  Population Normal (%): 97%
  Population Pyknosed Nuclei (%): 7%
  Population Tubulin-Different-Phenotype (%): 2%
  Total Cell Count: 339
[10]
  Population Apoptotic (%): 81%
  Population Fragmented Nuclei (%): 20%
  Population Healthy Nuclei (%): 67%
  Population Membrane Permeable-Phenotype (%): 5%
  Population Mitochondria Different-Phenotype (%): 4%
  Population Mitotic Cells (%): 18%
  Population Pyknosed Nuclei (%): 12%
  Total Cell Count: 185
[11]
  Population Apoptotic (%): 79%
  Population Fragmented Nuclei (%): 24%
  Population Healthy Nuclei (%): 62%
  Population Hoechst High Intensity Objects (%): 6%
  Population Membrane Permeable-Phenotype (%): 6%
  Population Mitochondria Different-Phenotype (%): 4%
  Population Mitotic Cells (%): 20%
  Population Normal (%): 93%
  Population Pyknosed Nuclei (%): 13%
  Population Tubulin-Different-Phenotype (%): 2%
  Total Cell Count: 356
[12]
  Population Apoptotic (%): 92%
  Population Fragmented Nuclei (%): 10%
  Population Healthy Nuclei (%): 77%
  Population Hoechst High Intensity Objects (%): 3%
  Population Membrane Permeable-Phenotype (%): 4%
  Population Mitochondria Different-Phenotype (%): 0%
  Population Mitotic Cells (%): 8%
  Population Normal (%): 96%
  Population Pyknosed Nuclei (%): 11%
  Total Cell Count: 223
